Experimental data published in ChEMBL document CHEMBL1157820, “Vaccinia virus virulence factor N1L is a novel promising target for antiviral therapeutic intervention” (J Med Chem, 2010).
Activity calls are given as the source filed them. No cut-off for these calls is given here.

Experiments:
N1L [1] = molecular target: T1, N1L (Vaccinia virus, UniProt Q49PX0); assay: Displacement of FITC-conjugated BH3-Bak peptide from 0.5 uM Vaccinia virus recombinant N1L expressed in Escherichia coli BL21 (DE3) by fluorescence polarization assay; set-up: species or system Orthopoxvirus vaccinia
T1 sequence (Q49PX0 whole entry): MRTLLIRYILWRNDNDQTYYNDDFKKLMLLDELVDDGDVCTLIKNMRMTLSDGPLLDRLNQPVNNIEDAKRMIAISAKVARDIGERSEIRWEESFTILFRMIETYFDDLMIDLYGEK
Summary of the method: (§1)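 Fluorescence polarization competition: N1L or Bcl-XL incubated with 10 nM BH3-Bak peptide and titrated ligand. Bcl-XL run on the same plate as N1L. N1L tested at several concentrations, none below 500 nM. Normalized polarization vs log ligand fit to a variable-slope dose-response curve for competitive IC50.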

N1L [2] = molecular target: T1, N1L; assay: Displacement of FITC-conjugated BH3-Bak peptide from 1 uM Vaccinia virus recombinant N1L expressed in Escherichia coli BL21 (DE3) by fluorescence polarization assay; set-up: species or system Orthopoxvirus vaccinia; summary of the method: as §1
N1L (Vaccinia virus) [3] = molecular target: N1L (Vaccinia virus) (UniProt Q49PX0); assay: Binding affinity to Vaccinia virus recombinant N1L expressed in Escherichia coli BL21 (DE3) assessed as effect on enthalpy of protein unfolding at 106 uM by differential scanning calorimetry; settings: Orthopoxvirus vaccinia
Summary of the method: (§2)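 DSC at 1 K/min scan rate under 3.0 atm. Samples in PBS with 1.0 mg/ml (71 μM) N1L, 2 or 5% DMSO, and compound at 71, 106 or 214 μM; DMSO-only reference. Melting temperature and enthalpy of unfolding (area under peak) taken from thermograms.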

N1L [4] = molecular target: T1, N1L; assay: Displacement of FITC-conjugated BH3-Bak peptide from Vaccinia virus recombinant N1L expressed in Escherichia coli BL21 (DE3) by fluorescence polarization assay; set-up: species or system Orthopoxvirus vaccinia; summary of the method: as §1
[5] = Displacement of FITC-conjugated BH3-Bim peptide from Vaccinia virus N-terminal GST-fused F1L expressed in Escherichia coli BL21 (DE3) by fluorescence polarization assay; set-up: species or system Orthopoxvirus vaccinia
Summary of the method: (§3)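 Fluorescence polarization competition with 10 nM BH3-Bim peptide against F1L or Bcl-2, run alongside N1L, with titrated ligand and a variable-slope dose-response fit for IC50. F1L construct: residues 35–190 from vaccinia WR as N-terminal GST fusion, expressed in E. coli BL21(DE3) (500 μM IPTG, 20 °C, 18 h), finished on Superdex 200 in 20 mM Tris pH 8.0, 100 mM NaCl.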

N1L (Vaccinia virus) [6] = molecular target: N1L (Vaccinia virus) (UniProt Q49PX0); assay: Binding affinity to Vaccinia virus recombinant N1L expressed in Escherichia coli BL21 (DE3) assessed as protein melting temperature at 106 uM by differential scanning calorimetry; settings: Orthopoxvirus vaccinia; summary of the method: as §2
N1L (Vaccinia virus) [7] = molecular target: N1L (Vaccinia virus) (UniProt Q49PX0); assay: Destabilizing effect on Vaccinia virus recombinant N1L expressed in Escherichia coli BL21 (DE3) assessed as decrease in equilibrium constant of protein dimerization at 100 uM by analytical ultracentrifugation; settings: Orthopoxvirus vaccinia
Summary of the method: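 Sedimentation equilibrium AUC of N1L in PBS at 0.45, 0.15 and 0.05 mg/ml, with 2% DMSO and compound at 50–100 μM. Spun at 20,000 rpm, 20 °C, 24 h. Data fit to a monomer–dimer or monomer–dimer–tetramer equilibrium model to obtain the dimerization KD.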

[8] = Cytotoxicity against african green monkey CV1 cells at >100 uM after 2.5 day by ATP lite assay; format: cell-based; settings: chlorocebus aethiops, cv-1, 60 h
HT-1080 = assay: Cytotoxicity against human HT1080 cells at >100 uM after 2.5 day by ATP lite assay; format: cell-based; settings: ht-1080, 60 h
[9] = Therapeutic index, ratio of TC50 for human HT1080 cells to EC50 for GFP-expressing Vaccinia virus WR infected in human HT1080 cells; format: cell-based, HT-1080; settings: read-out: TI
[10] = Therapeutic index, ratio of TC50 for african green monkey CV1 cells to EC50 for GFP-expressing Vaccinia virus WR infected in african green monkey CV1 cells; format: cell-based, CV-1; settings: read-out: TI
N1L (Vaccinia virus) [11] = molecular target: N1L (Vaccinia virus) (UniProt Q49PX0); assay: Binding affinity to Vaccinia virus recombinant N1L expressed in Escherichia coli BL21 (DE3) assessed as effect on enthalpy of protein unfolding at 214 uM by differential scanning calorimetry; settings: Orthopoxvirus vaccinia
Summary of the method: (§4)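 Differential scanning calorimetry of recombinant N1L at 1.0 mg/ml (71 μM) in PBS with 2 or 5% DMSO, plus 214 μM compound, against a DMSO-only reference. Scanned at 1 K/min under 3.0 atm. Melting temperature (Tm) is taken from the peak, and enthalpy of unfolding (ΔH) from the area under the DSC peak.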

N1L (Vaccinia virus) [12] = molecular target: N1L (Vaccinia virus) (UniProt Q49PX0); assay: Binding affinity to Vaccinia virus recombinant N1L expressed in Escherichia coli BL21 (DE3) assessed as protein melting temperature at 214 uM by differential scanning calorimetry; settings: Orthopoxvirus vaccinia; summary of the method: as §4
Bcl-2-like protein 1 = Bcl-2-like protein 1 (Homo sapiens, UniProt Q07817); assay: Displacement of FITC-conjugated BH3-Bak peptide from human recombinant Bcl-XL expressed in Escherichia coli BL21 (DE3) by fluorescence polarization assay; summary of the method: as §1
Chain of Bcl-2-like protein 1 (Q07817 whole entry): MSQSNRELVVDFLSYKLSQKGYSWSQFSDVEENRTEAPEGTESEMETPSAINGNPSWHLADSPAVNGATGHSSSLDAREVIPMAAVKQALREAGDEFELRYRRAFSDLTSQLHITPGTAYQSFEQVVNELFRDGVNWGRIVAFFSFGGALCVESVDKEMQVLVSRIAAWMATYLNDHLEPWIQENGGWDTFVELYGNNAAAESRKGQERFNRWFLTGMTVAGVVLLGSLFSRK

Vaccinia virus [13] = assay: Antiviral activity against GFP-expressing Vaccinia virus WR infected in african green monkey CV1 cells after 2.5 days by fluorescence assay; format: functional, organism-based; settings: Orthopoxvirus vaccinia, CV-1, 60 h
Vaccinia virus [14] = assay: Antiviral activity against GFP-expressing Vaccinia virus WR infected in human HT1080 cells after 2.5 days by fluorescence assay; format: functional, organism-based; settings: Orthopoxvirus vaccinia, HT-1080, 60 h
[15] = molecular target: Apoptosis regulator Bcl-2 (Homo sapiens, UniProt P10415); assay: Displacement of FITC-conjugated BH3-Bim peptide from human recombinant Bcl-2 expressed in Escherichia coli BL21 (DE3) by fluorescence polarization assay; summary of the method: as §3
Chain of Apoptosis regulator Bcl-2 (P10415 whole entry): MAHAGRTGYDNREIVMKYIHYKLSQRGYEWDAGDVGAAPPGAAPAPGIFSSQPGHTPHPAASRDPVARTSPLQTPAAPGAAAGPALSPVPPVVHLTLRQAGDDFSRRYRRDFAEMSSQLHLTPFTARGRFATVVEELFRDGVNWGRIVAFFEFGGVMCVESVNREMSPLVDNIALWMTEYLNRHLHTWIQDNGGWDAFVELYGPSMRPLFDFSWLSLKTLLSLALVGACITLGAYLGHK

N1L (Vaccinia virus) [16] = molecular target: N1L (Vaccinia virus) (UniProt Q49PX0); assay: Binding affinity to Vaccinia virus recombinant N1L expressed in Escherichia coli BL21 (DE3) assessed as effect on enthalpy of protein unfolding at 71 uM by differential scanning calorimetry; settings: Orthopoxvirus vaccinia; summary of the method: as §2
N1L (Vaccinia virus) [17] = molecular target: N1L (Vaccinia virus) (UniProt Q49PX0); assay: Binding affinity to Vaccinia virus recombinant N1L expressed in Escherichia coli BL21 (DE3) assessed as protein melting temperature at 71 uM by differential scanning calorimetry; settings: Orthopoxvirus vaccinia; summary of the method: as §2

SMILES	IC50 (N1L [1]) [µM]	IC50 (N1L [2]) [µM]	Activity (N1L (Vaccinia virus) [3])	IC50 (N1L [4]) [µM]	Tm (N1L (Vaccinia virus) [6]) [°C]	further results
Oc1cc(C(c2ccccc2)c2ccccc2)c2ccccc2c1O	0.6	1.9	inactive	0.6	54.9	IC50 [5]: 1.4 µM; Activity (N1L (Vaccinia virus) [7]): Active
COc1ccc(C(C)c2cc(OC)c(OC)c(OC)c2)cc1 (stereo not given)	5.6	6.6		5.6		Activity [8]: Non-toxic; Activity (HT-1080): Non-toxic; selectivity ratio [9]: 50; selectivity ratio [10]: 50
COc1ccc(CCc2cc(OC)c(O)c(OC)c2)cc1	5	7.5		5		Activity (N1L (Vaccinia virus) [11]): inactive; Tm (N1L (Vaccinia virus) [12]): 54.4 °C
COc1cc(C(=N\c2ccccc2)/C(=N/c2ccccc2)c2cc(OC)c(OC)c(OC)c2)cc(OC)c1OC	2.4	3.5		2.4		
Oc1ccc(/C=C/c2cc(O)cc(O)c2)cc1 [RESVERATROL]		21.9		21.9		IC50 (Bcl-2-like protein 1): 190 µM; Activity (N1L (Vaccinia virus) [11]): inactive; Tm (N1L (Vaccinia virus) [12]): 54.2 °C
COc1cc(-c2ccc3cc(OC)c(OC)c(OC)c3c2)cc(OC)c1OC	0.9	1.6	inactive	0.9	56.3	EC50 (Vaccinia virus [13]): 13.2 µM; Activity [8]: Non-toxic; Activity (HT-1080): Non-toxic; IC50 [5]: 1.7 µM; EC50 (Vaccinia virus [14]): 16.9 µM; Activity (N1L (Vaccinia virus) [7]): Active
COc1cc(C(c2ccc(O)c(OC)c2)c2ccc(O)c(OC)c2)ccc1O	8.8	12.4		8.8		
Oc1ccc(/C=N/c2ccccc2/N=C/c2ccc(O)c(O)c2)cc1O	1.2	1.3	inactive	1.2	52.3	EC50 (Vaccinia virus [13]): 13.2 µM; Activity [8]: Non-toxic; Activity (HT-1080): Non-toxic; selectivity ratio [9]: 5.6; selectivity ratio [10]: 5.6; EC50 (Vaccinia virus [14]): 10.9 µM
COc1ccc(/C(=N/c2ccc(C)cc2)c2ccccc2)cc1		1.7		1.7		
Oc1cc(Cc2ccccc2)c(Cc2ccccc2)cc1O	0.9	1.8	inactive	0.9	48.6	IC50 (Bcl-2-like protein 1): 8.5 µM; IC50 [15]: 4.7 µM; IC50 [5]: 0.6 µM
COc1cc(C(c2ccccc2)c2ccccc2)c2ccccc2c1O	1.8	2		1.8		Activity (N1L (Vaccinia virus) [16]): inactive; Tm (N1L (Vaccinia virus) [17]): 57.5 °C
COc1ccc2ccccc2c1-c1c(O)ccc2ccccc12	1.5	3.6		1.5		
